From PubChem BioAssay
NPY-Y1 antag – NPY-Y1 receptor antagonists, primary screen, cell-based. Neuropeptide Y receptor type 1 (Homo sapiens), P25929. HEK293-CNG Y1 cells, membrane potential fluorescence; NPY at EC95, then isoproterenol. hit rate 1% among 200,000. AID 1040, 2008. inhibition, % at 3.6 µM;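 active means inhibition above the campaign mean inhibition of all tested compounds plus 3 SD, cut at about 20% in these data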;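 further: 0% = DMSO wells given NPY plus isoproterenol and 100% = isoproterenol alone without NPY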
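Test system: HEK293 cells co-expressing NPY Y1 receptor and cyclic-nucleotide gated channel; Also added: NPY (25 nM), isoproterenol (1 µM), Ro 20-1724 (25 µM); Compound dosing: one concentration, 3.6 µM, in 0.4% DMSO; Timing: dye 3 h, compound 60 min room temperature, stimulation 45 min; Technique: Membrane-potential fluorescent dye readout.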
Measles CPE – compounds protecting cells from measles virus cytopathic effect, primary screen, measles RdRp inhibitor project, single point, MLSMR library, absorbance; Measles virus-infected cells, CPE protection; protection (pct of control), % at 4 µM; hit rate 1.5% among 140,000; AID 841, 2007; in the data active means protection mostly above about 24%, no sharp cut-off; inactive means mostly below about 26%
NPY1 pot ag – NPY-Y1 receptor potentiators or agonists, primary screen, cell-based; NPY-Y1 expressing cells, potentiator/agonist activation; activation, % at 3.6 µM; hit rate 0.37% among 220,000; AID 1304, 2008; in the data active means activation above about 33%, passing the limit was not always enough;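 further: cells stimulated with NPY at EC10 then isoproterenol at EC100; 0% = low agonist plus stimulus and 100% = saturating agonist plus stimulus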
NPY-Y2 PAM-ag – NPY-Y2 potentiators or agonists, primary screen, cell-based. Neuropeptide Y receptor type 2 (Homo sapiens), P49146. cells expressing NPY-Y2, potentiator/agonist read-out. activation, % at 3.6 µM. hit rate 0.45% among 220,000. AID 1359, 2008; in the data active means activation above about 27%;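 further: cells stimulated with NPY near EC25 plus isoproterenol at EC100; 0% = vehicle plus submaximal agonist and 100% = vehicle plus saturating agonist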
Target sequence (P49146 whole entry, looked up): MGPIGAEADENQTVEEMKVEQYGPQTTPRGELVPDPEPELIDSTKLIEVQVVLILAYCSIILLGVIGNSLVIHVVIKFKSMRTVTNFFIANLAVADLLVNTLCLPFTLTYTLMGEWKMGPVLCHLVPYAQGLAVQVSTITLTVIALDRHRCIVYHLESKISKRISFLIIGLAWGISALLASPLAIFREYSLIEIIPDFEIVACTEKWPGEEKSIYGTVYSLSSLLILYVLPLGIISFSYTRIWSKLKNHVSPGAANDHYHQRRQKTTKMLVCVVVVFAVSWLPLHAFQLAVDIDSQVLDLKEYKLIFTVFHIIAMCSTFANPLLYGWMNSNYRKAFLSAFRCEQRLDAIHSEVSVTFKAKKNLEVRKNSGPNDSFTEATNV
NPY Y2 blocker – NPY-Y2 receptor antagonists, primary screen, cell-based. inhibition, % at 2.7 µM. NPY-Y2 expressing cells, antagonist mode. Neuropeptide Y receptor type 2 (Homo sapiens), P49146. hit rate 0.99% among 140,000;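 further: 0% = vehicle with agonist challenge and 100% = reference antagonist with challenge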
Rad51 HR inh – human RAD51 strand exchange inhibitors, primary screen, biochemical, fluorescence. inhibition, % at 10 µM. hRad51 DNA strand exchange, fluorescence dequenching. hit rate 0.085% among 200,000. DNA repair protein RAD51 homolog 1 (Homo sapiens), Q06609;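 active means inhibition above 40% at the single screening dose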;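 further: 0% = DMSO control wells and 100% = blanks with heterologous ssDNA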
Target sequence (Q06609 whole entry, looked up): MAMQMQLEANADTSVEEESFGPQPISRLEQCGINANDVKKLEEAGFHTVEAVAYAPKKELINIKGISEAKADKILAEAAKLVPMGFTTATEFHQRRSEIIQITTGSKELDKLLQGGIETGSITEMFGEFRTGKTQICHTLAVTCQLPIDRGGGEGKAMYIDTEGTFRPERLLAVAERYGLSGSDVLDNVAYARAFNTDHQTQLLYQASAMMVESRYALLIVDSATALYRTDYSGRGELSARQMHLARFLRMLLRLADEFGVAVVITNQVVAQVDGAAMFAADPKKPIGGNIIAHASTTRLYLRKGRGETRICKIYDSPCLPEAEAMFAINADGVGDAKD
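material = hRad51 filaments on single-stranded DNA | timing = filaments 15 min 37 °C, then compound 30 min | signal = FRET fluorescence dequenching, excitation 485 nm, emission 520 nm | benchmarks = control wells and blank wells on each plate | evaluation = percent inhibition relative to plate controls and blanks | compound = 10 µM final, single point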
NPY1 antag conf – NPY-Y1 receptor antagonists, retest of hits, confirmation, HEK293-CNG cells, membrane potential fluorescence, triplicate. inhibition, % at 3.6 µM. cAMP; NPY challenge against isoproterenol-raised cAMP. shares compounds with NPY-Y1 antag. hit rate 21% among 1,200; in the data active means inhibition above about 20%;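 further: 0% = vehicle with agonist plus stimulus and 100% = stimulus alone without agonist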
NPY2 antag ctr – NPY-Y2 receptor antagonists, selectivity check, confirmation, counter-screen for NPY-Y1 antagonist project, HEK293-CNG cells, membrane potential fluorescence, triplicate; shares compounds with NPY-Y1 antag; antagonism; cells given NPY, then isoproterenol; inhibition, % at 3.6 µM; hit rate 28% among 1,200;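 further: 0% = DMSO with agonist challenge and 100% = reference antagonist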
* = called active by the depositor; . = no result shown. The list is not random: actives were taken first. Their share in the collection is about 2.8%. Unless noted, no stated cut-off is given here; in the data, active means inhibition above about 17%; inactive means the rest.

SMILES	NPY-Y1 antag	Measles CPE	NPY1 pot ag	NPY-Y2 PAM-ag	NPY Y2 blocker	Rad51 HR inh	NPY1 antag conf	NPY2 antag ctr
Cc1nc(N2CCN(Cc3ccc(Cl)cc3)CC2)c2oc3ccccc3c2n1	.	.	-8.8	-35.2	.	27.1	.	.
O=C(Cn1c(C(=O)N2CCc3ccccc3C2)cc2sccc21)c1ccccc1	4.3	9.8	-3.1	3.7	7.0	-0.8	.	.
CCN(CC)Cc1c(C(=O)N2CCc3ccccc3C2)nc2ccc(Cl)cn12	5.9	.	-0.2	-4.4	.	-4.9	.	.
O=C(CCC(=O)N(CC(=O)NC1CCCC1)C1CCCC1)Nc1ccccn1	3.8	5.5	-7.7	-10.7	2.1	-8.9	.	.
Cc1nc2cc(-c3ccc(Cl)cc3)nn2c(NCCN(C)C)c1C	8.5	.	8.5	-1.5	.	26.1	.	.
O=C(O)c1ccccc1-c1ccccc1C(=O)NCc1cccc(C(F)(F)F)c1	4.3	.	7.4	4.2	.	3.2	.	.
COc1ccc(N2CCc3c(C)nc4c(OC)cc(OC)cc4c32)cc1	34.1*	.	-31.1	-18.0	.	1.1	25.9*	23.6*
COc1cccc(CNC(=O)C(c2ccc(Cl)cc2)C(C)C)c1 (centres undefined)	20.8*	9.3	-5.2	-8.0	10.9	-0.4	17.3	6.5
CN(C)c1ccnc(N(Cc2ccccc2)Cc2ccccc2)c1C#N	38.7*	15.4	-33.0	-30.9	8.2	7.7	47.8*	82.9*
CCCCn1c(SCc2nc3ccccc3s2)nc2ccccc2c1=O	-0.2	4.5	-23.4	5.9	9.3	7.3	.	.
CCc1sc(C(=O)Nc2cc(Cl)ccc2N2CCCCC2)cc1C	20.6*	28.7	-4.8	-3.0	8.0	0.5	0.8	5.8
O=C(CN1C(=O)c2ccccc2C1=O)Nc1cccc(S(=O)(=O)Nc2ccccc2Cl)c1	-5.8	7.2	7.6	-1.3	0.7	-2.2	.	.
Cc1c(Cl)cnc(NC(=O)COC(=O)Cc2coc3ccc4ccccc4c23)c1Cl	23.4*	5.1	-33.2	-13.9	9.3	.	6.6	6.0
O=c1c(C(c2ccccc2)c2c(O)sc3ccccc3c2=O)c(O)sc2ccccc12	1.6	4.7	20.2	-2.0	2.3	-0.4	.	.
COc1ccccc1NC(=S)N(Cc1ccccc1)Cc1cccs1	26.6*	.	-3.4	1.8	.	6.2	8.6	9.8
COc1ccc(CNC(=O)CSc2nc3[nH]ncc3c(=O)n2-c2ccccc2Br)cc1	-2.1	.	2.7	3.6	.	0.8	.	.
O=C(O)CCCCCCC1C(=O)NC(=O)N1CCC(O)C1CCCCC1 (centres undefined)	24.4*	4.8	-50.1	-2.3	5.4	2.0	28.2*	20.9*
CC1CC(C)CN(S(=O)(=O)c2ccc(C(=O)N(c3ccccn3)C3CCCCC3)cc2)C1 (centres undefined)	30.7*	.	-15.1	-5.1	.	3.8	9.3	7.2
O=C(O)c1ccccc1N(Cc1ccccc1)C(=O)CO/N=C/c1ccccc1	22.0*	13.9	-31.4	-23.7	15.3	7.7	9.8	10.1
NC(=O)C1CCN(CC(=O)N2N=CCC2c2ccccc2)CC1 (centres undefined)	-3.9	.	15.1	-4.3	.	-5.1	.	.
CN(Cc1ccccc1)C(=S)Nc1cccnc1	-2.2	.	-10.1	-1.1	.	-4.2	.	.
Cc1ccc(CSc2nc3ccccc3c(=O)n2Cc2ccco2)cc1	27.8*	23.4	-35.6	-6.0	11.0	0.7	6.5	14.3
c1ccc(CN(Cc2cccs2)C(c2cccs2)c2nnnn2C2CCCC2)cc1 (centres undefined)	20.6*	2.8	-14.6	-17.6	15.7	-0.2	17.4	5.7
O=C(c1cc2sccc2n1Cc1ccc(F)cc1)N1CCCc2ccccc21	24.1*	14.0	-29.9	-10.0	14.6	-3.5	12.2	18.9*
Cc1ccccc1Oc1cc(NC(=O)Cn2cnc([N+](=O)[O-])c2)cc([N+](=O)[O-])c1	25.2*	.	32.0	16.2	.	-0.4	-4.8	-5.2
SMILES	NPY-Y1 antag	Measles CPE	NPY1 pot ag	NPY-Y2 PAM-ag	NPY Y2 blocker	Rad51 HR inh	NPY1 antag conf	NPY2 antag ctr
CC(=O)c1ccc(N2CCN(C(=O)CCCc3nc4ccccc4s3)CC2)cc1	1.7	4.9	-6.2	2.5	6.1	.	.	.
Cc1ccccc1Nc1c(-c2cccnc2)nc2ccccn12	.	.	41.5	33.8	.	-13.3	.	.
COc1ccc(-c2cc(-c3n[nH]c(=S)n3-c3cc(OC)ccc3OC)[nH]n2)cc1	26.9*	24.8	-70.1	-36.0	5.0	-2.8	23.1*	43.7*
O=C(CN1c2ccccc2Sc2ccccc21)NNC(=O)Nc1ccc(Cl)c(Cl)c1	.	.	-17.1	6.0	.	-8.1	.	.
CCCCOc1c(Cl)cc(CNC(C)(C)CO)cc1OCC	23.5*	11.7	-34.8	-14.3	7.3	3.8	7.0	6.4
O=C(Nc1ccccc1N1CCN(c2ccccc2)CC1)c1ccccc1F	36.4*	.	-7.2	-17.9	.	11.4	17.8	16.1
CCOC(=O)CNC(c1ccccc1)c1cc(Br)ccc1NC(C)=O (centres undefined)	46.8*	.	-39.0	-17.2	.	-2.6	5.4	7.3
O=C(Nc1cccc(Cl)c1)c1csc(-c2ccccc2)n1	22.7*	10.3	-22.4	-40.5	15.8	.	5.7	8.5
O=C(Nc1ccc(Cl)c(Cl)c1)c1csc(-c2ccccc2)n1	8.0	3.5	-5.7	3.9	2.6	.	.	.
COC(=O)c1[nH]c2c(c1C)C(=O)CC(c1ccccc1)C2 (centres undefined)	1.2	7.5	-4.7	-22.5	2.8	-1.8	.	.
O=C(NCc1cccc(F)c1)C1CCN(C(=O)c2sccc2-n2cccc2)CC1	-1.4	.	-3.4	0.7	.	.	.	.
N#C/C(=N\Nc1cc(Cl)cc(Cl)c1)c1nnc2n1CCCCC2	-1.0	7.1	-23.2	-4.8	2.6	1.5	.	.
COc1ccc(-n2cc(-c3ccccc3)c3c(NCCCN4CCOCC4)ncnc32)cc1	26.1*	.	-17.5	-26.6	.	0.2	12.6	7.2
Nc1c(C(=O)N2CCCC2)sc2nc(-c3ccccc3)ccc12	.	.	1.6	3.1	.	-70.1	.	.
Fc1ccc2nc(C3CCCCN3Cc3nc(CC4CC4)no3)[nH]c2c1 (centres undefined)	39.3*	.	-14.6	-5.7	.	.	9.3	10.7
O=c1cnn([C@@H]2O[C@H](CO)[C@@H](O)[C@H]2O)c(=O)[nH]1	70.2*	38.8	1.7	-1.5	-1.2	-12.6	-0.6	0.9
